Experiments:
[1] = tested on: Human immunodeficiency virus 1; assay: Antiviral effective concentration for Inhibitory activity on HIV-1(IIIB) replication in MT-4 cells; assay type: functional, organism-based; conditions: Human immunodeficiency virus 1, MT4
Method in brief: (§1)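 MT-4 cells infected at MOI 0.01 (100 × CCID50) with HIV-1 (IIIB) or HIV-2 (ROD) in presence of graded compound concentrations; antiviral and cytotoxicity run in parallel, CC50 on mock-infected cells. After 5 days of growth, viable cells counted by MTT colorimetry. EC50 = concentration protecting 50% of infected cells from cytopathicity; values averaged over several experiments.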

MT4 = assay: 50% cytotoxic concentration was tested against HIV infected MT-4 cells; assay type: functional; conditions: Homo sapiens, in the assay text read “mock-infected” for “HIV infected”; method in brief: as §1
[2] = tested on: Human immunodeficiency virus 2; assay: Antiviral effective concentration for Inhibitory activity on HIV-2(ROD) replication in MT-4 cells; assay type: functional, organism-based; conditions: Human immunodeficiency virus 2, MT4; method in brief: as §1
[3] = target: C-X-C chemokine receptor type 4 (Homo sapiens, UniProt P61073); assay: Inhibitory activity against CXCR4-specific monoclonal antibody 12G5 (mAb-12G5) binding to human chemokinin receptor CXCR4 in lymphocytic SUP-T1 cells; assay type: cell-based
Sequence of C-X-C chemokine receptor type 4 (P61073 whole entry): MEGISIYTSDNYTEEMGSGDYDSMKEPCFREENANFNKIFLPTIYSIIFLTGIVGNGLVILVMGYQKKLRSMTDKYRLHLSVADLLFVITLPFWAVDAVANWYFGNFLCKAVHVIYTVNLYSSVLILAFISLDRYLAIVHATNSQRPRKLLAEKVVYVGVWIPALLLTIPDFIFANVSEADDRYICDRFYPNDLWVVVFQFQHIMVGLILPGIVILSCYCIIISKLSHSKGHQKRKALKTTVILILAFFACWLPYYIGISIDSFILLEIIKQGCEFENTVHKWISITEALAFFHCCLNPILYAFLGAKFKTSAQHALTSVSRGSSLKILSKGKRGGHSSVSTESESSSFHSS
Method in brief: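 SUP-T1 cells preincubated with compound or PBS 15 min at room temperature, washed, then exposed to CXCR4 mAb 12G5 for 30 min, washed, stained with FITC goat anti-mouse antibody for 30 min at room temperature. Flow cytometry measured percent positive cells and MFI; inhibition derived from MFI, IC50 calculated.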

Row | SMILES | EC50 [1] [µM] | EC50 [2] [µM] | IC50 [3] [µM] | CC50 (MT4) [µM]
1 | c1cc2nc(c1)CNCCCN(Cc1ccc(CN3CCCNCc4cccc(n4)CNCCC3)cc1)CCCNC2 | 0.534 | – | – | 199
2 | c1cc(CN2CCCNCCNCCCNCC2)ccc1CN1CCCNCCNCCCNCC1 | – | – | – | > 421
3 | c1cc2nc(c1)CCNCCN(Cc1ccc(CN3CCNCCc4cccc(n4)CCNCC3)cc1)CCNCC2 | 0.0008 | 0.0016 | 0.001 | 194
4 | c1cc(CN2CCCNCCOCCNCCC2)ccc1CN1CCCNCCOCCNCCC1 | 4.49 | – | – | > 244
5 | COc1cc2nc(c1)CNCCCN(Cc1ccc(CN3CCCNCc4cc(OC)cc(n4)CNCCC3)cc1)CCCNC2 | 3.1 | 8.46 | – | 216
6 | Clc1cc2nc(c1)CNCCCN(Cc1ccc(CN3CCCNCc4cc(Cl)cc(n4)CNCCC3)cc1)CCCNC2 | 0.751 | 0.759 | 5.74 | 17.8
7 | Oc1cc2nc(c1)CNCCCN(Cc1ccc(CN3CCCNCc4cc(O)cc(n4)CNCCC3)cc1)CCCNC2 | 174 | 200 | > 35 | 200
8 | c1ccc(-c2cc3nc(c2)CNCCCN(Cc2ccc(CN4CCCNCc5cc(-c6ccccc6)cc(n5)CNCCC4)cc2)CCCNC3)cc1 | 1.75 | – | – | 19.3
9 | c1cc(CN2CCNCc3cccc(n3)CNCC2)cc(CN2CCNCc3cccc(n3)CNCC2)c1 | 0.0971 | 0.0025 | – | 30

Continued, in another order:

Row | EC50 [1] [µM] | EC50 [2] [µM] | IC50 [3] [µM] | SMILES | CC50 (MT4) [µM]
10 | > 363 | > 363 | > 35 | c1cc(CN2CCCOCCOCCCNCC2)ccc1CN1CCCOCCOCCCNCC1 | > 363
11 | 0.524 | 0.127 | 4.36 | c1cc2nc(c1)CNCCN(Cc1ccc(CN3CCNCc4cccc(n4)CNCC3)cc1)CCNC2 | 8.5
12 | > 6.84 | > 6.84 | > 35 | c1cc(CN2CCCSCCSCCCNCC2)ccc1CN1CCCSCCSCCCNCC1 | 6.8
13 | 7.96 | – | – | c1cc2cc(c1)CNCCCN(Cc1ccc(CN3CCCNCc4cccc(c4)CNCCC3)cc1)CCCNC2 | 133
14 | 0.421 | 1.21 | – | c1cc2nc(c1)CCNCCCN(Cc1ccc(CN3CCCNCCc4cccc(n4)CCNCCC3)cc1)CCCNCC2 | 142
15 | 30.9 | 20.7 | > 35 | c1cc(CN2CCCNCc3cncc(n3)CNCCC2)ccc1CN1CCCNCc2cncc(n2)CNCCC1 | 209
16 | 9.61 | – | > 35 | c1cc(CN2CCCNCCCCCNCCC2)ccc1CN1CCCNCCCCCNCCC1 | 133
17 | 0.0337 | 0.0422 | 0.067 | c1cc(CN2CCCNCCNCCNCCC2)ccc1CN1CCCNCCNCCNCCC1 | > 421

From ChEMBL document CHEMBL1132406, “Synthesis and structure-activity relationships of phenylenebis(methylene)-linked bis-azamacrocycles that inhibit HIV-1 and HIV-2 replication by antagonism of the chemokine receptor CXCR4” (J Med Chem, 1999)
